Measurements published in ChEMBL document CHEMBL3576820, “Discovery of benzimidazole oxazolidinediones as novel and selective nonsteroidal mineralocorticoid receptor antagonists” (ACS Med Chem Lett, 2015).
Active and inactive are the calls of the source. The calls are words filed in the database; no cut-off is given here.

Assays:
[1] = Plasma clearance in Wistar han rat at 2 mg/kg, po and 1 mg/kg, iv; type: ADME, organism-based
In short: (§1)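 Wistar Han rats. IV dose 1 mg/kg in DMSO/PEG200/water (10:60:30), n=2. Oral dose 2 mg/kg in imwitor/tween (1:1) by gavage, n=3. Values are averages. Derived: F%, plasma clearance, Vdss, terminal half-life and oral AUC normalized to dose.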

[2] = biological target: T1, Glucocorticoid receptor (Homo sapiens, UniProt P04150); assay: Antagonist activity at human glucocorticoid receptor expressed in CHOK1 cells assessed as inhibition of dexamethasone-induced protein interaction with steroid receptor co-activator peptide after overnight incubation by beta-galactosidase reporter gene assay; type: cell-based, CHO-K1
T1 sequence (P04150 whole entry): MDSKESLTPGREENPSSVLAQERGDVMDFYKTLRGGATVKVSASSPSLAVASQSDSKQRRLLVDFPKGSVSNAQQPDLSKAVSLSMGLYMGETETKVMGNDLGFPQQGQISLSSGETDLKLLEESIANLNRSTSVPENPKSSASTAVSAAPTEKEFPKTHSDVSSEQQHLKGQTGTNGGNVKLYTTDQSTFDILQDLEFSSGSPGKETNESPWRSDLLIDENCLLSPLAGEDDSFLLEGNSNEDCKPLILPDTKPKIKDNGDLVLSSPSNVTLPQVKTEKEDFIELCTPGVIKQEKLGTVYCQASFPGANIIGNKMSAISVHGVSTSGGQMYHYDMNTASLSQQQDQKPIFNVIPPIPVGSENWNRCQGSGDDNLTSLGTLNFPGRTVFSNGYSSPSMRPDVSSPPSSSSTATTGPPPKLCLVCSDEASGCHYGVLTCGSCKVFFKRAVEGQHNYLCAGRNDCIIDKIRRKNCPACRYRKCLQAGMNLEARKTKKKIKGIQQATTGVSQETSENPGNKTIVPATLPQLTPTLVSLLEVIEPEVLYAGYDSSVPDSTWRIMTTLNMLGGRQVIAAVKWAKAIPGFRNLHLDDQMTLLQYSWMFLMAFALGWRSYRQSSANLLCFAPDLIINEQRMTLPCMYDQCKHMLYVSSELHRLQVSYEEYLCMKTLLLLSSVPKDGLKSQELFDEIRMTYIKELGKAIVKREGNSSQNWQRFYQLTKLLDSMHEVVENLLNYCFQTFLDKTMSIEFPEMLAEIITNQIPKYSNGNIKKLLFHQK

[3] = biological target: T2, Mineralocorticoid receptor (Homo sapiens, UniProt P08235); assay: Antagonist activity at human mineralocorticoid receptor overexpressed in CHOK1 cells assessed as inhibition of aldosterone-induced protein interaction with coactivator peptide after 6 hrs by luminescence assay; type: cell-based, CHO-K1
T2 sequence (P08235 whole entry): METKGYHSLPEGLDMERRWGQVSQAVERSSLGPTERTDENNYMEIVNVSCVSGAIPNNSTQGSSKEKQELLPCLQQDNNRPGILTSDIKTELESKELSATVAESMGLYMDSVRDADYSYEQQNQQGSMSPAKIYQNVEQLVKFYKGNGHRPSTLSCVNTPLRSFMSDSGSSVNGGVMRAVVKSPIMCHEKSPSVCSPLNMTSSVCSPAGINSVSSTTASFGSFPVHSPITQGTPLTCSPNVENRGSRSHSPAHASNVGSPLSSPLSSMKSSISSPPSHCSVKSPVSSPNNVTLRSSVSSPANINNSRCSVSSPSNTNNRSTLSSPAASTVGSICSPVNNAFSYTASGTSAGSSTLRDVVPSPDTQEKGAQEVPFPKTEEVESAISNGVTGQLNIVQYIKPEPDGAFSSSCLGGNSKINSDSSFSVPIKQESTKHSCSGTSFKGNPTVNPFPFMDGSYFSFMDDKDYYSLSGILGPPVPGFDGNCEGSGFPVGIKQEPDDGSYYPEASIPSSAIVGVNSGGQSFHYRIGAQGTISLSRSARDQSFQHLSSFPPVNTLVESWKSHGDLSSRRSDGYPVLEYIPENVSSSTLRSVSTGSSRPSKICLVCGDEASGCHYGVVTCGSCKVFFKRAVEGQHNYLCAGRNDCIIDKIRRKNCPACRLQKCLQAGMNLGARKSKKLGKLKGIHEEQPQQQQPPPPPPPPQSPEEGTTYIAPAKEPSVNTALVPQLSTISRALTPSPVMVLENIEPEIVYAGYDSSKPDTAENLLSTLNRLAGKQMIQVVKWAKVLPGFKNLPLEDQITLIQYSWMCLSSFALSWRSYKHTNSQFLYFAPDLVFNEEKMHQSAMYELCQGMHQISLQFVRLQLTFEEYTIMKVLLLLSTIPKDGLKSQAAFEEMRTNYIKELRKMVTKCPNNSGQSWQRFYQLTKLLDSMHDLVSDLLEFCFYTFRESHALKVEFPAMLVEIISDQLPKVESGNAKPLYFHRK

[4] = Oral bioavailability in Wistar han rat at 2 mg/kg; type: ADME, organism-based; conditions: in vivo; in short: as §1
[5] = test system: Rattus norvegicus; assay: Natriuretic activity in po dosed WKY rat measured over 6 hrs; type: functional, organism-based
[6] = species: Homo sapiens; assay: Selectivity ratio of IC50 for human glucocorticoid receptor to IC50 for human mineralocorticoid receptor
[7] = species: Homo sapiens; assay: Selectivity ratio of IC50 for human estrogen receptor alpha to IC50 for human mineralocorticoid receptor
[8] = species: Homo sapiens; assay: Selectivity ratio of IC50 for human progesterone receptor beta to IC50 for human mineralocorticoid receptor
[9] = species: Homo sapiens; assay: Selectivity ratio of IC50 for human estrogen receptor beta to IC50 for human mineralocorticoid receptor
[10] = species: Homo sapiens; assay: Selectivity ratio of IC50 for human androgen receptor to IC50 for human mineralocorticoid receptor
[11] = Plasma protein binding in human; type: ADME, cell-free; conditions: read-out: PPB
[12] = Plasma protein binding in rat; type: ADME, cell-free; conditions: read-out: PPB
[13] = biological target: T2, Mineralocorticoid receptor; assay: Binding affinity to mineralocorticoid receptor (unknown origin)

## C[C@H](c1ccc(F)cc1)N1C(=O)O[C@](Cc2ccccc2)(c2nc3cc(NS(C)(=O)=O)ccc3[nH]2)C1=O
[1]
  clearance: 32 mL/min/kg
[2]
  IC50: > 20000 nM
[3]
  IC50: 220 nM
[4]
  bioavailability: 6%
[5]
  Activity: Active

## C[C@H](c1ccc(F)cc1)N1C(=O)O[C@](Cc2ccccc2)(c2nc3cc(-c4cc[nH]n4)ccc3[nH]2)C1=O
[1]
  clearance: 19 mL/min/kg
[2]
  IC50: 3000 nM
[3]
  IC50: 120 nM
[4]
  bioavailability: 27%

## C[C@H](c1ccc(F)cc1)N1C(=O)O[C@](Cc2ccccc2)(c2nc3cc(N4CCOCC4)ccc3[nH]2)C1=O
[6]
  Ratio IC50: > 40
[1]
  clearance: 67 mL/min/kg
[2]
  IC50: 4900 nM
[3]
  IC50: 40 nM
[4]
  bioavailability: 44%
[7]
  Ratio IC50: > 40
[8]
  Ratio IC50: > 40
[9]
  Ratio IC50: > 40
[10]
  Ratio IC50: > 40
[5]
  Activity: Dose-dependent effect

## C[C@H](c1ccc(F)cc1)N1C(=O)O[C@](Cc2ccccc2)(c2nc3c(NS(C)(=O)=O)cccc3[nH]2)C1=O
[1]
  clearance: 55 mL/min/kg
[2]
  IC50: 17000 nM
[3]
  IC50: 210 nM
[4]
  bioavailability: 15%

## Cc1nocc1-c1ccc2[nH]c([C@@]3(Cc4ccccc4)OC(=O)N([C@H](C)c4ccc(F)cc4)C3=O)nc2c1
[6]
  Ratio IC50: > 40
[1]
  clearance: 20 mL/min/kg
[2]
  IC50: 2900 nM
[3]
  IC50: 39 nM
[4]
  bioavailability: 54%
[7]
  Ratio IC50: > 40
[8]
  Ratio IC50: > 40
[9]
  Ratio IC50: > 40
[10]
  Ratio IC50: 90

## C[C@H](c1ccc(F)cc1)N1C(=O)O[C@](Cc2ccccc2)(c2nc3cc(C(F)(F)F)ccc3[nH]2)C1=O
[11]
  fraction unbound: < 0.01
[1]
  clearance: 33 mL/min/kg
[2]
  IC50: 3400 nM
[3]
  IC50: 120 nM
[12]
  fraction unbound: < 0.01
[4]
  bioavailability: 36%

## C[C@H](c1ccc(F)cc1)N1C(=O)O[C@](Cc2ccccc2)(c2nc3cc(-c4cccnc4)ccc3[nH]2)C1=O
[6]
  Ratio IC50: > 40
[11]
  fraction unbound: < 0.01
[1]
  clearance: 80 mL/min/kg
[2]
  IC50: 3100 nM
[3]
  IC50: 34 nM
[12]
  fraction unbound: < 0.01
[4]
  bioavailability: 11%
[7]
  Ratio IC50: > 40
[8]
  Ratio IC50: > 40
[9]
  Ratio IC50: > 40
[10]
  Ratio IC50: 110
[5]
  Activity: Active

## C[C@H](c1ccc(F)cc1)N1C(=O)O[C@](Cc2ccccc2)(c2nc3cc(Cl)ccc3[nH]2)C1=O
[11]
  fraction unbound: < 0.01
[13]
  Ki: 2 nM
[1]
  clearance: 47 mL/min/kg
[2]
  IC50: 3800 nM
[3]
  IC50: 160 nM
[12]
  fraction unbound: < 0.01
[4]
  bioavailability: 15%
[5]
  Activity: Active
